According to ChEMBL document CHEMBL3425411, “Synthesis of β-Carboline-Based N-Heterocyclic Carbenes and Their Antiproliferative and Antimetastatic Activities against Human Breast Cancer Cells” (J Med Chem, 2015):
Calls of active or inactive are those of the source. The rule behind the calls is not given here.

Tests used:
MDA-MB-231 [1] = assay: Upregulation of cleaved caspase-3 expression in human MDA-MB-231 cells at 5 to 7.5 uM after 24 hrs by Western blot analysis; format: functional, cell-based
Outline: (§1)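 MDA-MB-231 cells treated 24 h, then lysed in RIPA buffer. 40 μg protein run on 10–15% SDS–PAGE and transferred to PVDF. Blocked in 5% milk, probed overnight at 4 °C with primary antibodies (phospho- and total ERK1/2, JNK, p38, cleaved caspase-3), then HRP secondary. ECL detection with β-actin as loading control. Blots representative of three experiments.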

MDA-MB-231 [2] = assay: Downregulation of Bcl-2 expression in human MDA-MB-231 cells at 5 to 7.5 uM after 24 hrs by Western blot analysis; format: functional, cell-based
Outline: (§2)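 Cells were treated for 24 h. Lysates were made in RIPA buffer, and 40 μg protein was resolved on 10–15% SDS-PAGE and transferred to PVDF. Membranes were blocked with 5% milk and probed overnight at 4 °C with primary antibodies, then HRP secondaries. Detection was by ECL with β-actin as loading control. Blots represent three independent experiments.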

MDA-MB-231 [3] = assay: Downregulation of Bcl-XL expression in human MDA-MB-231 cells at 5 to 7.5 uM after 24 hrs by Western blot analysis; format: functional, cell-based; outline: as §2
MDA-MB-231 [4] = assay: Downregulation of survivin expression in human MDA-MB-231 cells at 5 to 7.5 uM after 24 hrs by Western blot analysis; format: functional, cell-based; outline: as §2
MDA-MB-231 [5] = assay: Induction of apoptosis in human MDA-MB-231 cells assessed as PARP cleavage at 5 to 7.5 uM after 24 hrs by Western blot analysis; format: functional, cell-based; outline: as §2
MDA-MB-231 [6] = assay: Downregulation of cyclin B expression in human MDA-MB-231 cells at 5 to 7.5 uM after 24 hrs by Western blot analysis; format: functional, cell-based; outline: as §2
MDA-MB-231 [7] = assay: Downregulation of CDC25C expression in human MDA-MB-231 cells at 5 to 7.5 uM after 24 hrs by Western blot analysis; format: functional, cell-based; outline: as §2
MDA-MB-231 [8] = assay: Downregulation of CDK1 expression in human MDA-MB-231 cells at 5 to 7.5 uM after 24 hrs by Western blot analysis; format: functional, cell-based; outline: as §2
MDA-MB-231 [9] = assay: Antimigratory activity against human MDA-MB-231 cells at 2.5 to 5 uM after 12 to 24 hrs by wound healing assay; format: functional, cell-based
Outline: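 2 × 10⁵ cells were plated in six-well plates and scratched with a 200 μL tip. Debris was removed, then cells were treated (0, 1, 2.5, 5, 7.5 μM; or 0–5 μM). The wound was photographed at 0, 12 and 24 h under 100× phase contrast. Area was measured as percent wound closure versus control. Three independent experiments, mean ± SEM.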

MDA-MB-231 [10] = assay: Antiinvasive activity against human MDA-MB-231 cells at 1 uM after 48 hrs by transwell assay; format: functional, cell-based
Outline: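 Matrigel (growth factor reduced, diluted in serum-free medium) coated on 8 μm pore polycarbonate transwell membranes, set 2 h at 37 °C. 30 000 cells/well seeded in RPMI-1640 with 1% FBS plus compound; lower chamber had 10% FBS as chemoattractant. After 48 h, non-invaded cells were swabbed off and invaded cells were methanol-fixed and stained with 0.1% crystal violet. At least 10 random fields were counted and expressed versus control.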

[11] = target: 72 kDa type IV collagenase (Homo sapiens) (UniProt P08253); assay: Inhibition of MMP-2 in human MDA-MB-231 cells at 1 to 5 uM after 24 hrs by gelatin zymographic method; format: cell-based
Outline: (§3)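 MDA-MB-231 cells, 1 × 10⁵ per well, treated 24 h with 0, 1, 2.5, 5 or 7.5 μM. Conditioned medium centrifuged and equal protein loaded on 8% SDS–PAGE containing 0.1% gelatin, run at 80 V. Triton X-100 washes, then developed 20 h at 37 °C in Tris-HCl pH 7.5 with NaCl, CaCl₂ and ZnCl₂. Coomassie stain, then destain.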

[12] = target: Matrix metalloproteinase-9 (Homo sapiens) (UniProt P14780); assay: Inhibition of MMP-9 in human MDA-MB-231 cells at 1 to 5 uM after 24 hrs by gelatin zymographic method; format: cell-based; outline: as §3
[13] = target: Mitogen-activated protein kinase; ERK1/ERK2 (Homo sapiens) (UniProt P27361+P28482); assay: Inhibition of ERK1/2 phosphorylation in human MDA-MB-231 cells at 5 to 7.5 uM after 24 hrs by Western blot analysis; format: cell-based; outline: as §1
[14] = target: c-Jun N-terminal kinase, JNK (Homo sapiens) (UniProt P45983+P53779+P45984); assay: Inhibition of SAPK/JNK phosphorylation in human MDA-MB-231 cells at 5 to 7.5 uM after 24 hrs by Western blot analysis; format: cell-based; outline: as §1
[15] = target: MAP kinase p38 (Homo sapiens) (UniProt O15264+Q15759+Q16539+P53778); assay: Induction of p38 MAPK phosphorylation in human MDA-MB-231 cells at 5 to 7.5 uM after 24 hrs by Western blot analysis; format: cell-based; outline: as §1
Albumin [16] = target: T1, Albumin (Homo sapiens, UniProt P02768); assay: Binding affinity to human serum albumin at 2 to 50 uM at pH 7.4 by spectroscopic analysis; format: ADME; details: isolated protein, pH 7.4, 50 µM
Outline: (§4)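 Fatty-acid-free HSA (10 μM) in 0.05 M phosphate buffer pH 7.4 was titrated with compound from 0 to 50 μM. Trp emission was excited at 295 nm and quenching was monitored. Data were fitted to the Stern–Volmer equation and a modified log[(F₀−F)/F] versus log[Q] plot, giving Kb and n from intercept and slope.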

Albumin [17] = target: T1, Albumin; assay: Binding affinity to human serum albumin at 2 to 50 uM at pH 7.4 by fluorescence spectra analysis; format: ADME; details: isolated protein, pH 7.4, 50 µM; outline: as §4
Albumin [18] = target: T1, Albumin; assay: Binding affinity to human serum albumin at 283 K at pH 7.4 by fluorescence spectra analysis; format: ADME; details: isolated protein
Outline: (§5)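 Steady-state Trp fluorescence quenching of HSA (10 μM, 0.05 M phosphate pH 7.4, excitation 295 nm) by increasing compound was run at each of three temperatures. F₀/F was fitted to the Stern–Volmer equation for KSV. Binding constant Kb and n came from the modified equation log[(F₀−F)/F] = log Kb + n log[Q].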

Albumin [19] = target: T1, Albumin; assay: Binding affinity to human serum albumin at 293 K at pH 7.4 by fluorescence spectra analysis; format: ADME; details: isolated protein; outline: as §5
Albumin [20] = target: T1, Albumin; assay: Binding affinity to human serum albumin at 303 K at pH 7.4 by fluorescence spectra analysis; format: ADME; details: isolated protein; outline: as §5
Albumin [21] = target: T1, Albumin; assay: Binding affinity to human serum albumin assessed as change in secondary structure up to 40 uM at pH 7.4 by circular dichroism spectra analysis; format: ADME; details: isolated protein

T1 sequence (P02768 whole entry): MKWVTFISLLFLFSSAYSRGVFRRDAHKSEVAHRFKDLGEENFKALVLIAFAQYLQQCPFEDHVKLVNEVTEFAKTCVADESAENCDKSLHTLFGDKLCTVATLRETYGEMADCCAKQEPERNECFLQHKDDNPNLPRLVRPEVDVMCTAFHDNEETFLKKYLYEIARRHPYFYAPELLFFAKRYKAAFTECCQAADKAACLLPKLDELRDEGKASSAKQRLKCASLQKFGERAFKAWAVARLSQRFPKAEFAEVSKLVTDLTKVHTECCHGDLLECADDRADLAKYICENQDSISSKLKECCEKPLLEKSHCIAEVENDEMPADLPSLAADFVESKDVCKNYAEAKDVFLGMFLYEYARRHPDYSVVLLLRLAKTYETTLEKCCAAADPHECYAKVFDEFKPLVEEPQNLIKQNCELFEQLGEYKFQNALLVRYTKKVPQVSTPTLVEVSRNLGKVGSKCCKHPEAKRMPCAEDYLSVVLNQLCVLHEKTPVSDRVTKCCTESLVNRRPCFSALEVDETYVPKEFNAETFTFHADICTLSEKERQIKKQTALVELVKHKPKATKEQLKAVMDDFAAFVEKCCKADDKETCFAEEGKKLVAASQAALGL
72 kDa type IV collagenase (Homo sapiens), sequence (P08253 110-660 limits assumed): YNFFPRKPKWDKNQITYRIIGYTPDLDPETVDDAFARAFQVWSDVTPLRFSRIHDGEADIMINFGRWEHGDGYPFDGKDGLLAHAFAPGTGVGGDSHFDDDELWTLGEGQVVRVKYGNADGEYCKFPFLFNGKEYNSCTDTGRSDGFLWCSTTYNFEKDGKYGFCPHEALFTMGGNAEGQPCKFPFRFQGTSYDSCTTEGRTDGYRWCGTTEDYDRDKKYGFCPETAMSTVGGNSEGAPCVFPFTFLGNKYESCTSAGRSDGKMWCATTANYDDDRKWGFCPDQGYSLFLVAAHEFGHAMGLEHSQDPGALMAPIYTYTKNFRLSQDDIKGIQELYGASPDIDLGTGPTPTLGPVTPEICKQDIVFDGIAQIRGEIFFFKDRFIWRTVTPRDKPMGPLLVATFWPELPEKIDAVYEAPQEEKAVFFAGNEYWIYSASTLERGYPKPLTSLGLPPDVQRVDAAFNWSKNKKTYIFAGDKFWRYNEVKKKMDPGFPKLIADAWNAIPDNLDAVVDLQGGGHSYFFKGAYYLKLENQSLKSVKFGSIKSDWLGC
Matrix metalloproteinase-9 (Homo sapiens), sequence (P14780 whole entry): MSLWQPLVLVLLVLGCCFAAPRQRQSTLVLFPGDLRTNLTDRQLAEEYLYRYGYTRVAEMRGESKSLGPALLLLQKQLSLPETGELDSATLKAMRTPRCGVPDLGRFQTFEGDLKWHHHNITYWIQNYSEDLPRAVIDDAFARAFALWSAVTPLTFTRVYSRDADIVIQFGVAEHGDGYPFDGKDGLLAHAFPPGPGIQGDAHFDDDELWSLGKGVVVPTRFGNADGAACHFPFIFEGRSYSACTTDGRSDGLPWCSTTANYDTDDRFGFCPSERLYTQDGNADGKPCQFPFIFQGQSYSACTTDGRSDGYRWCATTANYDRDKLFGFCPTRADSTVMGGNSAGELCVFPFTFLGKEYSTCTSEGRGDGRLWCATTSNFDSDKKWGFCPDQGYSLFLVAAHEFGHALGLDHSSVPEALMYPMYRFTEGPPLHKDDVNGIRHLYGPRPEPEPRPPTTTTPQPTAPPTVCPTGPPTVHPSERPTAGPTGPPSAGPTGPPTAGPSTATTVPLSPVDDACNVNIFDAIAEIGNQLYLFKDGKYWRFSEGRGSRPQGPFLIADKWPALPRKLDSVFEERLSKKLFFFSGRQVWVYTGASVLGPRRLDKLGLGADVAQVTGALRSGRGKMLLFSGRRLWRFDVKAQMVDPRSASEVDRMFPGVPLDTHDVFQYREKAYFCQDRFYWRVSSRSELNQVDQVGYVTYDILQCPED
Mitogen-activated protein kinase; ERK1/ERK2 (Homo sapiens), sequence (P27361 whole entry, looked up): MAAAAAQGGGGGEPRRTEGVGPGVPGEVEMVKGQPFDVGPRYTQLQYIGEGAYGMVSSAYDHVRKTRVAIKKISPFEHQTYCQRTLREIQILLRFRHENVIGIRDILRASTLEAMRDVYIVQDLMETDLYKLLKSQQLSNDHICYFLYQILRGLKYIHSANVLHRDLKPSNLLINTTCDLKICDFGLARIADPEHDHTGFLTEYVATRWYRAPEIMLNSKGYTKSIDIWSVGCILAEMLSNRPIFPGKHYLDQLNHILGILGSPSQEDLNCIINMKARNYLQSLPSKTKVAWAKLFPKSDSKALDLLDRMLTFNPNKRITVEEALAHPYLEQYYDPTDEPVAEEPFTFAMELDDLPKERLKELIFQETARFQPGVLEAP
Mitogen-activated protein kinase; ERK1/ERK2 (Homo sapiens), sequence (P28482 whole entry, looked up): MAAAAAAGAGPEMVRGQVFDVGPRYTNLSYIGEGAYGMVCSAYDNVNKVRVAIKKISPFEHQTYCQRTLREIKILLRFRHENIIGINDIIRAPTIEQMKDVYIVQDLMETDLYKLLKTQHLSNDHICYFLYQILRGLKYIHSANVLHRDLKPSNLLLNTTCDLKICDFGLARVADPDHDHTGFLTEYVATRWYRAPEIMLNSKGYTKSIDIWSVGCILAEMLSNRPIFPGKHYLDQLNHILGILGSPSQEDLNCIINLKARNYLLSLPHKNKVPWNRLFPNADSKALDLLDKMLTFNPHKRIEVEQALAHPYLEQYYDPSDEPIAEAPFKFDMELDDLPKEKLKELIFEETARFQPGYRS

Which results are given for `COC(=O)c1cc2c3ccccc3[nH]c2c2cn(-c3ccc(F)cc3Cl)c[n+]12.[Cl-]`?
Activity (MDA-MB-231 [1]): Active; Activity (MDA-MB-231 [2]): Active; Activity (MDA-MB-231 [3]): Active; Activity (MDA-MB-231 [4]): Active; Activity (MDA-MB-231 [5]): Active; Activity (MDA-MB-231 [6]): Active; Activity (MDA-MB-231 [7]): Active; Activity (MDA-MB-231 [8]): Active; Activity (MDA-MB-231 [9]): Active; Activity (MDA-MB-231 [10]): Active; inhibition [11]: Active; inhibition [12]: Active; inhibition [13]: Active; inhibition [14]: Active; Activity [15]: Active; Activity (Albumin [16]): Active; Activity (Albumin [17]): Active; Kb (Albumin [18]): 9.77 ×10⁴ L/mol; Kb (Albumin [19]): 8.91 ×10⁴ L/mol; Kb (Albumin [20]): 7.94 ×10⁴ L/mol; Activity (Albumin [21]): Not Active
